Assay outcomes from PubChem BioAssay.
TRAIL sens C8 – viability loss with TRAIL in NB7+C8 cells, primary screen, TRAIL sensitizer project, cell-based, ATPlite luminescence | AID 624354, 2012 | inhibition (viability loss, TRAIL sensitization), % at 10 µM | actives 1% (n = 360,000);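 active = compounds causing at least 50% loss of cell viability in the single-dose screen, relative to plate controls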
FLuc inhib CS – firefly luciferase enzyme inhibitors, primary screen, artefact control for luciferase-based inhibitor screens, biochemical, luminescence, ATPLite; actives 1.5% (n = 200,000); 10 min; Luciferin 4-monooxygenase (Photinus pyralis), P08659; AID 1006, 2008; inhibition, % at 10 µM;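 active = inhibition above about 50% when tested at 10 µM, limit read from the data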
Target sequence (P08659 whole entry, looked up): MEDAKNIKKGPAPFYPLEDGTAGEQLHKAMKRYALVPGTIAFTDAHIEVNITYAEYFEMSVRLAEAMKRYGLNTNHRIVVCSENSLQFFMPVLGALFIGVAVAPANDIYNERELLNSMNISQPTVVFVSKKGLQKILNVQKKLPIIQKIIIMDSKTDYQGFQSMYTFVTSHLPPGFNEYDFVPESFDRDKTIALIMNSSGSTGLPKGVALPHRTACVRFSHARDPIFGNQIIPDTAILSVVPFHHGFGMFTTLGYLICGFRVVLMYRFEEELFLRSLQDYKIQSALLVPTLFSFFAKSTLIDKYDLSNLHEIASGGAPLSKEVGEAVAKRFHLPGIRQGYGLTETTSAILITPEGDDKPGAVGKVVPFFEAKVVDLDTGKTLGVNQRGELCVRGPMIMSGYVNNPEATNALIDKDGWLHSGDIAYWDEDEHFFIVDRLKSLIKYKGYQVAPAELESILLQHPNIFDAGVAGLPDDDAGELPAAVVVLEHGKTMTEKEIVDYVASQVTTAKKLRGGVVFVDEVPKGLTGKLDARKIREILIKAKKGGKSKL
STAT3 blocker – IL-6 driven STAT3 reporter inhibitors, primary screen, U3A cells, luciferase, luminescence, MLSCN library. IL-6 STAT3-luciferase reporter; host cell line lacks STAT1. inhibition, % at 5.5 µM. actives 0.89% (n = 190,000). AID 862, 2007;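 active = inhibition above the mean inhibition across all screened compounds plus 3 SD, cut at about 44% in these data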
FLuc act counter – FLuc activators, initial screening, artefact control for FLuc-dependent activation tests, biochemical, ATPlite luminescence. Luciferin 4-monooxygenase (Photinus pyralis), P08659. ATPlite luciferase biochemical, 10 min; 0 = ATP-free wells, 1 = DMSO control. activation factor at 10 µM. 200,000 tested, under 10 active;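 active = luciferase activation factor, scaled between plate controls, of at least 2 with compound at 10 µM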
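System: Luciferase/luciferin detection reagent, cell-free biochemical luciferase assay | Medium: PBS buffer for ATP | Dosing: Test compounds dosed from 2 mM stocks in 100% DMSO | Timing: 10 min at ambient temperature | Signal: Luminescence measurement of luciferase light output | Evaluation: Luciferase activation, seen as luminescence increase over controls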
HSP90 refold inh – HSP90 inhibitors, primary screen, cell lysate, luminescence. actives 0.91% (n = 290,000). Heat shock protein HSP 90 (rabbit reticulocyte lysate; luciferase refolding). AID 1789, 2009. Rabbit reticulocyte lysate, luciferase refolding luminescence, 3 h. inhibition, % at 5.6 µM;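 active = inhibition above the screen-wide mean plus 3 SD, computed separately per campaign, cut at about 16% in these data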;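 note: inhibitors lower the luminescence because luciferase stays unfolded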
PPC-1+TRAIL kill – compounds killing PPC-1 cancer cells with TRAIL present, primary screen, TRAIL potentiator project, ATPLite luminescence, uHTS. PPC-1 cells + TRAIL, ATPLite viability luminescence. cell killing (% activity), % at 4 µM or 5 µM. actives 0.41% (n = 220,000). AID 1443, 2008;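 active = cell killing above 50% in the first pass at 4 µM, then a duplicate retest at 5 µM averaging 50% or more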
Of the large screens only hits and unclear results are named; the others gave an inactive call. This is a sample that favours compounds with a hit; in the whole collection about 2.2% have one here.

O=C(N/N=C/c1cccs1)c1ccc2c(c1)OCO2	TRAIL sens C8 76, FLuc inhib CS 88, PPC-1+TRAIL kill 59
Cc1cc(NC(=O)CCS(=O)(=O)c2nc(-c3ccccc3)cc(C(F)(F)F)n2)no1	none (no result: STAT3 blocker, HSP90 refold inh)
Cc1ccc2[nH]c3c(N4CCc5ccccc5C4)ncnc3c2c1	STAT3 blocker 72.9
O=C(N/N=C/c1c[nH]c2ccccc12)c1ccccc1	none (no result: FLuc inhib CS, STAT3 blocker, FLuc act counter, PPC-1+TRAIL kill)
Cc1cc(C(=O)CCl)c(C)n1CCc1ccccc1	none (no result: TRAIL sens C8)
Cc1ccccc1Nc1cc2ccccc2c(=O)[nH]1	TRAIL sens C8 88.4
COc1cc(/C=N/NC(=O)c2cc(-c3cccc(OC(C)C)c3)nc3ccccc23)ccc1O	TRAIL sens C8 53.0 (no result: FLuc inhib CS, STAT3 blocker, FLuc act counter, HSP90 refold inh, PPC-1+TRAIL kill)
Cn1nc(C(=O)Nc2ccc3c(c2)OCCO3)cc1C(=O)O	FLuc inhib CS 65
Cc1ccc(Sc2ncccc2C(=O)N(C)Cc2cccs2)c(C)c1	none (no result: FLuc inhib CS, STAT3 blocker, FLuc act counter, PPC-1+TRAIL kill)
COc1ccc(-c2ccc3sc4ccccc4c(=O)c3c2)cn1	TRAIL sens C8 66 (no result: FLuc inhib CS, STAT3 blocker, FLuc act counter, HSP90 refold inh, PPC-1+TRAIL kill)
NC(=O)CSc1nnnn1-c1ccccc1Cl	none
Cc1ccc(NC(=O)c2cc3ccccc3o2)nc1	TRAIL sens C8 59.2 (no result: FLuc inhib CS, STAT3 blocker, FLuc act counter, HSP90 refold inh, PPC-1+TRAIL kill)
O=C(N/N=C\c1cc(Cl)ccc1O)c1ccc(S(=O)(=O)N2CCCCC2)cc1	PPC-1+TRAIL kill 52
COc1cccc(C=Nc2ccccc2C#N)c1O	FLuc inhib CS 88.9
N/C(=N/OC(=O)c1cccc([N+](=O)[O-])c1)c1cccc([N+](=O)[O-])c1	none
CCC(Oc1ccccc1)C(=O)Nc1cc(C(F)(F)F)ccc1N1CCOCC1 (configuration not stated)	none (no result: FLuc inhib CS, STAT3 blocker, FLuc act counter, HSP90 refold inh, PPC-1+TRAIL kill)
O=C(O)c1cccc(COc2ccccc2Cl)c1	FLuc inhib CS 63.0 (no result: STAT3 blocker, HSP90 refold inh)
C=CCC(C(=O)OC)(C(=O)OC)c1ccccc1[N+](=O)[O-]	none
O=C(N/N=C/c1ccc2c(c1)OCO2)c1ccc2c(c1)OCCO2	FLuc inhib CS 80
NC(Cc1ccc(C(F)(F)F)cc1)c1csc(NC(=O)Nc2ccccc2Oc2ccccc2)n1 (configuration not stated)	TRAIL sens C8 87 (no result: FLuc inhib CS, STAT3 blocker, FLuc act counter, HSP90 refold inh, PPC-1+TRAIL kill)
N/C(=N\OC(=O)c1cccc2ccccc12)c1ccccn1	TRAIL sens C8 56 (no result: FLuc inhib CS, STAT3 blocker, FLuc act counter)
CCOC(=O)c1cc2sccc2n1CC(=O)Nc1ccc(OC)cc1	none
O=C(N/N=C/c1ccccc1O)c1ccc2c(c1)OCO2	none (no result: FLuc inhib CS, STAT3 blocker, FLuc act counter, PPC-1+TRAIL kill)
O=C(COc1ccccc1[N+](=O)[O-])Nc1ccc(NC(=O)c2cc3ccccc3o2)cc1	none
O=C(Nc1ccc(Cl)cn1)c1ccc2ccccc2n1	none
COc1ccc2nc(NC(=O)c3cccc(N4C(=O)CCC4=O)c3)sc2c1	TRAIL sens C8 57.6 (no result: FLuc inhib CS, STAT3 blocker, FLuc act counter, HSP90 refold inh, PPC-1+TRAIL kill)
N/C(CCS(=O)(=O)c1ccc(Cl)cc1)=N\OC(=O)c1ccc(Cl)cc1	TRAIL sens C8 74 (no result: FLuc inhib CS, STAT3 blocker, FLuc act counter)
C/C(=N\Nc1ncc(Cl)cc1Cl)c1ccccn1	TRAIL sens C8 89.0, FLuc inhib CS 94.4, STAT3 blocker 93.8
Cc1cc(C(=O)N/N=C/c2ccc3c(c2)OCO3)c(C)o1	FLuc inhib CS 64
CC1CCCN(C(=O)c2cn(-c3ccccc3)nc2-c2cccnc2)C1 (configuration not stated)	none (no result: FLuc inhib CS, STAT3 blocker, FLuc act counter, HSP90 refold inh, PPC-1+TRAIL kill)
CCN(CC)CCCNc1oc(-c2cccc(Cl)c2)nc1C#N	none
O=C(N/N=C/c1cccc(OC(=O)c2ccco2)c1)c1ccc(F)cc1	TRAIL sens C8 71, FLuc inhib CS 63
O=C(OCn1ncc(Br)c(Br)c1=O)c1ccccc1Cl	TRAIL sens C8 93.2
